{"source": "paper PMC5409837", "about": "(Science translational medicine, 2017)", "key": {"hiPSC-CMs [1]": {"tested_on": "hiPSC-CMs", "assay": "High-throughput hiPSC-CM contractility assessment", "type": "cell-based, human", "settings": "for alterations in beating rate relative to LD50: commercially-available healthy control hiPSC-CMs, 72 hour treatment"}, "hiPSC-CMs [2]": {"tested_on": "hiPSC-CMs", "assay": "Patch clamp electrophysiology", "type": "cell-based, human", "settings": "two hour treatment; for action potential duration: clinically-relevant concentrations"}, "[3]": {"tested_on": "INSR and IGF1R phosphorylation", "assay": "Human Phospho-RTK Array in hiPSC-CMs: INSR and IGF1R", "type": "cell-based", "settings": "for INSR and IGF1R phosphorylation: 0-1 μM, 72 hours"}, "[4]": {"assay": "Clinical cardiotoxicity in patients", "type": "in vivo, human", "settings": "sunitinib first-line, axitinib second-line treatment"}, "hiPSC-CMs [5]": {"tested_on": "hiPSC-CMs", "settings": "for LD50: hiPSC-CMs, 72 hour TKI treatment, PrestoBlue cell viability assay"}, "[6]": {"tested_on": "VEGFR2 and PDGFRα phosphorylation", "settings": "hiPSC-CMs"}, "hiPSCs": {"tested_on": "hiPSCs", "type": "cell-based, human"}, "hiPSC-CMs [7]": {"tested_on": "hiPSC-CMs", "assay": "Calcium imaging of hiPSC-CMs", "type": "cell-based, human", "settings": "2 hour treatment; for beat rate (calcium imaging) / calcium transient duration: clinically-relevant concentrations", "method_in_brief": "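hiPSC-CMs (day 30–40 post-differentiation) reseeded on Matrigel-coated chamber slides and exposed to test compound for 2 hours; compound stocks in DMSO at 10 mM. Cells loaded with 5 μM Fluo-4 AM plus 0.02% Pluronic F-127 in Tyrode's solution for 15 min at 37°C, then washed. Spontaneous Ca2+ transients recorded at 37°C by confocal single-cell line scan.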"}, "Axl phosphorylation": {"tested_on": "Axl phosphorylation", "assay": "Human Phospho-RTK Array in hiPSC-CMs: Axl", "type": "cell-based", "settings": "0-1 μM, 72 hours"}, "hiPSC-CMs [8]": {"tested_on": "hiPSC-CMs"}, "[9]": {"settings": "patients, cited from earlier work"}, "hiPSC-ECs": {"tested_on": "hiPSC-ECs", "assay": "TKI cytotoxicity in hiPSC-derived endothelial cells", "type": "cell-based"}, "hiPSC-CFs": {"tested_on": "hiPSC-CFs", "assay": "TKI cytotoxicity in hiPSC-derived cardiac fibroblasts", "type": "cell-based"}, "neuropilin 2 (NRP2)": {"tested_on": "neuropilin 2 (NRP2)", "assay": "Microarray gene expression in hiPSC-CMs after TKI treatment", "type": "cell-based, human", "settings": "1 μM TKI, 72 hour"}, "hiPSC-CMs [10]": {"tested_on": "hiPSC-CMs", "settings": "cited from earlier work"}, "zebrafish heart": {"tested_on": "zebrafish heart", "settings": "cited from earlier work"}, "VEGFC": {"tested_on": "VEGFC", "assay": "RNA-sequencing of hiPSC-CMs treated with sorafenib: VEGFC", "type": "cell-based, human", "settings": "5 healthy control hiPSC-CM lines, 1 μM, 72 hours"}, "Akt protein network": {"tested_on": "Akt protein network", "assay": "Human Phospho-Kinase Antibody Array in hiPSC-CMs after IGF1 or insulin", "type": "cell-based", "settings": "12 hour IGF1 or insulin treatment"}, "hiPSC-CMs [11]": {"tested_on": "hiPSC-CMs", "type": "cell-based", "settings": "for rescue of ponatinib toxicity (hiPSC-CM viability): co-treatment with ponatinib, 72 hours, CellTiter-Glo"}, "[12]": {"settings": "quantitative and qualitative viability assays"}}, "note": "Like-named read-outs stand apart in the source and are kept apart here.", "data": [{"compound": "CNC(=O)c1ccccc1Sc1ccc2c(/C=C/c3ccccn3)n[nH]c2c1", "note": "[axitinib]", "values": [{"measurement": "contraction irregularities", "setting": "hiPSC-CMs [1]; clinically-relevant concentrations", "value": "Neither DMSO nor axitinib elicited contraction irregularities"}, {"measurement": "action potential duration", "setting": "hiPSC-CMs [2]", "value": "did not alter action potential duration"}, {"measurement": "fold enhancement of INSR/IGF1R phosphorylation", "setting": "[3]", "value": "two-fold"}, {"measurement": "INSR and IGF1R phosphorylation", "setting": "[3]", "value": "increased INSR and IGF1R phosphorylation"}, {"measurement": "clinical cardiotoxicity in the two kidney cancer patients", "setting": "[4]", "value": "no significant clinical cardiotoxicity"}, {"measurement": "difference in cytotoxicity between TKI-receiving patient hiPSC-CMs and healthy control hiPSC-CM lines", "setting": "hiPSC-CMs [5]", "value": "did not observe a significant difference in cytotoxicity"}, {"measurement": "relative cytotoxicity among TKIs in hiPSC-CMs", "setting": "hiPSC-CMs [5]", "value": "the least cytotoxic TKI in hiPSC-CMs"}, {"measurement": "VEGFR2 and PDGFRα phosphorylation", "setting": "[6]; 0-1 μM, 72 hours, sub-cytotoxic concentrations", "value": "the strongest dual-inhibition"}, {"measurement": "toxicity in undifferentiated hiPSCs", "setting": "hiPSCs", "value": "extremely toxic to hiPSCs"}, {"measurement": "calcium imaging parameters (transient amplitude, transient duration, beating rate)", "setting": "hiPSC-CMs [7]", "value": "did not significantly alter parameters such as calcium transient amplitude, transient duration, or beating rate"}]}, {"compound": "COc1cc2nccc(Oc3ccc(NC(=O)C4(C(=O)Nc5ccc(F)cc5)CC4)cc3)c2cc1OC", "note": "[cabozantinib]", "values": [{"measurement": "Axl phosphorylation", "setting": "Axl phosphorylation", "value": "decreased Axl phosphorylation"}]}, {"compound": "COc1cccc2c1C(=O)c1c(O)c3c(c(O)c1C2=O)C[C@@](O)(C(=O)CO)C[C@@H]3O[C@H]1C[C@H](N)[C@H](O)[C@H](C)O1", "note": "[doxorubicin]", "values": [{"measurement": "LD50", "setting": "hiPSC-CMs [5]", "value": 0.78, "unit": "µM"}, {"measurement": "cardiac safety index", "setting": "hiPSC-CMs [8]; human, 72 h", "value": "≤ 0.10"}, {"measurement": "toxicity in hiPSCs at 0.1 μM", "setting": "hiPSCs", "value": "lethal"}, {"measurement": "toxicity in undifferentiated hiPSCs", "setting": "hiPSCs", "value": "substantially enhanced in hiPSCs"}]}, {"compound": "C#Cc1cccc(Nc2ncnc3cc(OCCOC)c(OCCOC)cc23)c1", "note": "[erlotinib]", "values": [{"measurement": "LD50", "setting": "hiPSC-CMs [5]", "value": 87.60, "unit": "µM"}]}, {"compound": "Cc1ccc(NC(=O)c2ccc(CN3CCN(C)CC3)cc2)cc1Nc1nccc(-c2cccnc2)n1", "note": "[imatinib]", "values": [{"measurement": "calcium imaging parameters (transient amplitude, transient duration, beating rate)", "setting": "hiPSC-CMs [7]", "value": "did not significantly alter parameters such as calcium transient amplitude, transient duration, or beating rate"}]}, {"compound": "Cc1cn(-c2cc(NC(=O)c3ccc(C)c(Nc4nccc(-c5cccnc5)n4)c3)cc(C(F)(F)F)c2)cn1", "note": "[nilotinib]", "values": [{"measurement": "alterations in beating rate relative to LD50", "setting": "hiPSC-CMs [1]", "value": "alterations in hiPSC-CM beating rate and other parameters at doses lower than LD50 cytotoxicity values"}, {"measurement": "cellular beating rate (patch clamp)", "setting": "hiPSC-CMs [2]", "value": "decreased cellular beating rate"}, {"measurement": "action potential duration", "setting": "hiPSC-CMs [2]", "value": "significantly prolonged action potential duration"}, {"measurement": "cardiac safety index", "setting": "hiPSC-CMs [8]; human, 72 h", "value": "≤ 0.10"}, {"measurement": "beat rate (calcium imaging)", "setting": "hiPSC-CMs [7]", "value": "decreased beat rate"}, {"measurement": "calcium transient duration", "setting": "hiPSC-CMs [7]", "value": "prolonged calcium transient duration"}, {"measurement": "clinical QT interval prolongation and arrhythmias", "setting": "[9]", "value": "cause dangerous QT interval prolongation and arrhythmias clinically"}]}, {"compound": "Cc1ccc(C(=O)Nc2ccc(CN3CCN(C)CC3)c(C(F)(F)F)c2)cc1C#Cc1cnc2cccnn12", "note": "[ponatinib]", "values": [{"measurement": "relative cytotoxicity in hiPSC-ECs", "setting": "hiPSC-ECs", "value": "the most cytotoxic TKIs in hiPSC-ECs"}, {"measurement": "fold enhancement of INSR/IGF1R phosphorylation", "setting": "[3]", "value": "two-fold"}, {"measurement": "INSR and IGF1R phosphorylation", "setting": "[3]", "value": "increased INSR and IGF1R phosphorylation"}, {"measurement": "LD50", "setting": "hiPSC-CMs [5]", "value": 4.3, "unit": "µM"}, {"measurement": "cytotoxicity in all eleven healthy control hiPSC-CM lines", "setting": "hiPSC-CMs [5]; [12]", "value": "highly cytotoxic"}, {"measurement": "VEGFR2/PDGFR inhibition at nanomolar concentrations", "setting": "[6]", "value": "complete VEGFR2/PDGFR inhibition"}, {"measurement": "relative cytotoxicity in hiPSC-CFs", "setting": "hiPSC-CFs", "value": "the highest cytotoxicities"}, {"measurement": "increase in expression of neuropilin 2", "setting": "neuropilin 2 (NRP2)", "value": "two-fold"}, {"measurement": "mitochondrial stress and contraction abnormalities in hiPSC-CMs", "setting": "hiPSC-CMs [10]", "value": "induce mitochondrial stress and elicit contraction abnormalities in hiPSC-CMs"}]}, {"compound": "CNC(=O)c1cc(Oc2ccc(NC(=O)Nc3ccc(Cl)c(C(F)(F)F)c3)c(F)c2)ccn1", "note": "[regorafenib]", "values": [{"measurement": "relative cytotoxicity in hiPSC-ECs", "setting": "hiPSC-ECs", "value": "the most cytotoxic TKIs in hiPSC-ECs"}, {"measurement": "LD50", "setting": "hiPSC-CMs [5]", "value": 7.1, "unit": "µM"}, {"measurement": "cytotoxicity in all eleven healthy control hiPSC-CM lines", "setting": "hiPSC-CMs [5]; [12]", "value": "highly cytotoxic"}, {"measurement": "VEGFR2/PDGFR inhibition at nanomolar concentrations", "setting": "[6]", "value": "complete VEGFR2/PDGFR inhibition"}, {"measurement": "cardiac safety index", "setting": "hiPSC-CMs [8]; value from 0-1, 0.10 = threshold for highly cardiotoxic compounds", "value": "below 0.10"}, {"measurement": "relative cytotoxicity in hiPSC-CFs", "setting": "hiPSC-CFs", "value": "the highest cytotoxicities"}, {"measurement": "increase in expression of neuropilin 2", "setting": "neuropilin 2 (NRP2)", "value": "two-fold"}]}, {"compound": "CNC(=O)c1cc(Oc2ccc(NC(=O)Nc3ccc(Cl)c(C(F)(F)F)c3)cc2)ccn1", "note": "[sorafenib]", "values": [{"measurement": "cardiotoxicity in zebrafish heart", "setting": "zebrafish heart", "value": "induces cardiomyocyte death and contractility defects in the zebrafish heart"}, {"measurement": "cytotoxicity in all eleven healthy control hiPSC-CM lines", "setting": "hiPSC-CMs [5]", "value": "highly cytotoxic"}, {"measurement": "LD50", "setting": "hiPSC-CMs [5]", "value": 3.4, "unit": "µM"}, {"measurement": "increase in expression of neuropilin 2", "setting": "neuropilin 2 (NRP2)", "value": "two-fold"}, {"measurement": "VEGFC expression", "setting": "VEGFC", "value": "increased expression"}, {"measurement": "clinical cardiotoxicity", "setting": "[9]; ref Table S2, 20", "value": "causes ventricular dysfunction and heart failure clinically"}]}, {"compound": "CCN(CC)CCNC(=O)c1c(C)[nH]c(/C=C2\\C(=O)Nc3ccc(F)cc32)c1C", "note": "[sunitinib]", "values": [{"measurement": "clinical cardiotoxicity in the two kidney cancer patients", "setting": "[4]", "value": "no significant clinical cardiotoxicity"}, {"measurement": "difference in cytotoxicity between TKI-receiving patient hiPSC-CMs and healthy control hiPSC-CM lines", "setting": "hiPSC-CMs [5]", "value": "did not observe a significant difference in cytotoxicity"}]}, {"compound": "COc1cc2c(Nc3ccc(Br)cc3F)ncnc2cc1OCC1CCN(C)CC1", "note": "[vandetanib]", "values": [{"measurement": "alterations in beating rate relative to LD50", "setting": "hiPSC-CMs [1]", "value": "alterations in hiPSC-CM beating rate and other parameters at doses lower than LD50 cytotoxicity values"}, {"measurement": "cellular beating rate (patch clamp)", "setting": "hiPSC-CMs [2]", "value": "decreased cellular beating rate"}, {"measurement": "action potential duration", "setting": "hiPSC-CMs [2]", "value": "significantly prolonged action potential duration"}, {"measurement": "beat rate (calcium imaging)", "setting": "hiPSC-CMs [7]", "value": "decreased beat rate"}, {"measurement": "calcium transient duration", "setting": "hiPSC-CMs [7]", "value": "prolonged calcium transient duration"}, {"measurement": "clinical QT interval prolongation and arrhythmias", "setting": "[9]", "value": "cause dangerous QT interval prolongation and arrhythmias clinically"}]}, {"compound": "IGF1", "values": [{"measurement": "phosphorylation of Akt protein network", "setting": "Akt protein network", "value": "enhanced phosphorylation of the anti-apoptotic Akt protein network"}, {"measurement": "rescue of ponatinib toxicity (hiPSC-CM viability)", "setting": "hiPSC-CMs [11]", "value": "cardioprotective effect"}, {"measurement": "rescue of ponatinib toxicity (hiPSC-CM viability)", "setting": "hiPSC-CMs [11]; listed as IGF", "value": "significantly rescued ponatinib toxicity"}]}, {"compound": "insulin", "values": [{"measurement": "phosphorylation of Akt protein network", "setting": "Akt protein network", "value": "enhanced phosphorylation of the anti-apoptotic Akt protein network"}, {"measurement": "rescue of doxorubicin cytotoxicity in hiPSC-CMs", "setting": "hiPSC-CMs [11]; co-treatment with doxorubicin", "value": "rescued hiPSC-CMs from doxorubicin cytotoxicity"}]}]}
